The results in this text go back to ChEMBL document CHEMBL4627246, “Pyroglutamide-Based P2X7 Receptor Antagonists Targeting Inflammatory Bowel Disease” (J Med Chem, 2020).

Activity calls are given as the source filed them. The calls are words filed in the database; no cut-off is given here.

One data set concerns the target T1, P2X purinoceptor 7 (Homo sapiens, UniProt Q99572).
T1 sequence (Q99572 whole entry): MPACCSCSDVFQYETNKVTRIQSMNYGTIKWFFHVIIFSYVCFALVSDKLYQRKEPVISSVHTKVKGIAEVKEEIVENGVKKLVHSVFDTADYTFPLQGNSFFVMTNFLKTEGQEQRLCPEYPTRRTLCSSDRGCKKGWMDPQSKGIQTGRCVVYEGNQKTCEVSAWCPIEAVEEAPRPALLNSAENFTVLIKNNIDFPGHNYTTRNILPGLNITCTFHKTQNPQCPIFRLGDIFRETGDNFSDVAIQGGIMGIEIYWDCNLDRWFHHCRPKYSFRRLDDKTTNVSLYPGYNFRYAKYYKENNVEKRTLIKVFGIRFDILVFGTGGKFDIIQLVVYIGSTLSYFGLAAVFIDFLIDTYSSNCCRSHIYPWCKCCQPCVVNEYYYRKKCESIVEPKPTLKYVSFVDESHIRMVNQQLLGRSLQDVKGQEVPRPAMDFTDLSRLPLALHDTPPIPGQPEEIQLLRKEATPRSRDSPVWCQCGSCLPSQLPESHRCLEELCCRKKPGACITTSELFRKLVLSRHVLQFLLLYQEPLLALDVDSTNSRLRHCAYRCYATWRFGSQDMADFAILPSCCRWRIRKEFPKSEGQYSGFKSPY
Description: Displacement of [3H]-A804598 from human P2X7 expressed in human HEK293 cell membrane incubated for 1 hr by microplate scintillation counting method. Type of data set: cell membranes.

For data set [1], the target named is T2, P2X purinoceptor 7 (Homo sapiens) (UniProt Q99572).
T2 sequence (whole entry): T1 sequence (Q99572 whole entry)
Nature of the data set: Antagonist activity at P2X7 receptor in human THP-1 cells assessed as inhibition of LPS and BzATP-induced IL-1beta production at 10^-6 mol/L pretreated with compound followed by LPS/BzATP addition and measured after 2 to 6 hrs by ELISA. Type of data set: cell-based. To be noted: TDE = time-dependent effect. The procedure, abridged: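 PMA (100nM)-differentiated THP-1 macrophages (RPMI 1640, 10% FCS), 10^6 cells, pretreated with antagonist at […], then challenged with LPS 10 μmol/L and BzATP 70 μmol/L at 37 °C, 5% CO2; IL1β measured by ELISA, including the 6 h point; mean ± SD, P<0.05 significant.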

Data set [2] concerns the target T2, P2X purinoceptor 7 (Homo sapiens). Nature of the data set: Inhibition of human P2X7 expressed in human HEK293 cells assessed as reduction in BzATP-stimulated TO-PRO-3 incorporation at 10 uM preincubated with compound and TO-PRO-3 for 15 mins prior to BzATP addition and measured after 1 hr by Fluo-3AM dye based flow cytometry relative to control. Type of data set: cell-based. The procedure, abridged:
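HEK-293 cells overexpressing human P2RX7 loaded with Fluo-3 AM, then incubated with TO-PRO-3 (large pore uptake) and propidium iodide (viability) plus compound (10⁻⁵ M single point) for 15 min before BzATP 100 µM. After 1 h, flow cytometry; percentage of Fluo-3/TO-PRO-3 double-positive cells calculated. Mean of n ≥ 2 with positive control.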

The test system of another data set is HEK293. Nature of the data set: Cytotoxicity against human HEK293 cells assessed as reduction in cell viability at 10^-5 mol/L incubated for 72 hrs. Type of data set: cell-based. Conditions: hek293, 72 h, 10 µM. A digest of the protocol: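 Wild-type and P2RX7-transfected HEK293 cells exposed to compound for 72 hours; viability compared against untreated control.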

For data set [3], the target named is T3, P2X purinoceptor 1 (Homo sapiens) (UniProt P51575).
T3 sequence (whole entry): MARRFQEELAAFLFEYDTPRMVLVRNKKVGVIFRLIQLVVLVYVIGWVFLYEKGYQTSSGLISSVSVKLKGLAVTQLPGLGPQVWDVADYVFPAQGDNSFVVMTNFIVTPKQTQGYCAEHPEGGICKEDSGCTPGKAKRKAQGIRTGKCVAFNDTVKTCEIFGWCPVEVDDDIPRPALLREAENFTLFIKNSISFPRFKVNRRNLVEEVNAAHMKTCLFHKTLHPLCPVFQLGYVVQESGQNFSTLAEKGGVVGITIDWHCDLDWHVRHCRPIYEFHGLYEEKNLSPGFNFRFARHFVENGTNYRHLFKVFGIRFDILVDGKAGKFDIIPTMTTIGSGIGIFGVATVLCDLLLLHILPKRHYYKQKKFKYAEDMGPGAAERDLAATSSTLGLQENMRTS
Nature of the data set: Antagonist activity at P2X1 receptor in human platelet assessed as inhibition of thrombin-induced platelet aggregation at 10 '-5 to 10^-6 mol/L pretreated with compound and LPS/BzATP for 10 mins followed by thrombin addition and measured for 8 mins by aggregometry analysis. Type of data set: cell-based.

The nature of data set [4]: Drug metabolism in mouse measured after 40 mins. Type of data set: ADME. Conditions: read-out: Drug metabolism.
The nature of data set [5]: Metabolic stability in human liver microsomes assessed as half life at 0.2 mg/ml incubated for 60 mins by UPLC/MS-MS analysis. Type of data set: ADME, Microsome.
Data set [6] can be described thus: Metabolic stability in human liver microsomes assessed as intrinsic clearance at 0.2 mg/ml incubated for 60 mins by UPLC/MS-MS analysis. Type of data set: ADME, Microsome. To be noted: read-out: CLH.
Data set [7] has as its target T2, P2X purinoceptor 7 (Homo sapiens). Description: Antagonist activity at P2X7 receptor in human THP-1 cells assessed as inhibition of LPS and BzATP-induced IL-1beta production at 10^-5 mol/L pretreated with compound followed by LPS/BzATP addition and measured after 2 to 6 hrs by ELISA. Type of data set: cell-based. A digest of the protocol:
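THP-1 monocytes grown in RPMI 1640 + 10% FCS, differentiated to macrophages with PMA (100nM); 10^6 cells pretreated with antagonist at 10^-5 mol/L, then exposed to LPS 10 μmol/L plus BzATP 70 μmol/L at 37 °C, 5% CO2; IL1β quantified by ELISA in samples at 2, 4 and 6 h; mean ± SD, significance P<0.05.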

The nature of data set [8]: Solubility of compound in saline at 1mg/ml. Type of data set: physicochemical. Conditions: buffer.
Data set [9] has as its target T2, P2X purinoceptor 7 (Homo sapiens). Description: Antagonist activity at P2X7R in human THP1 cells assessed as inhibition of LPS and BzATP-induced ROS production at 10^-5 mol/L pretreated with compound followed by LPS/BzATP addition and measured up to 5 hrs by kinetic chemiluminescence based fluorometric analysis. Type of data set: cell-based. Conditions: THP-1. The procedure, abridged:
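PMA-differentiated THP-1 macrophages (10^5 cells) in RPMI 1640 + 10% FBS pretreated with antagonist at 10^-5 mol/L, then LPS 10 μmol/L plus BzATP 70 μmol/L at 37 °C, 5% CO2; horseradish peroxidase (50 μg/mL) and luminol (50 μM) mixture added, chemiluminescence read on a fluorometer; cell-free H2O2 serves as positive control.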

Data set [10] is described as follows: Metabolic stability in human hepatocytes. Type of data set: ADME, cell-based, Hepatocyte.
In data set [11] the target is T2, P2X purinoceptor 7 (Homo sapiens). Description: Antagonist activity at P2X7R in human THP1 cells assessed as inhibition of LPS and BzATP-induced IL-1beta expression by measuring increase in proIL-1beta expression in cell supernatant extract at 10^-6 mol/L pretreated with compound followed by LPS/BzATP addition and measured after 6 hrs by Western blot analysis. Type of data set: cell-based. Conditions: THP-1.

Data set [12] has the same target. Description: Antagonist activity at P2X7R in human THP1 cells assessed as inhibition of LPS and BzATP-induced mature form of IL-1beta expression in cells supernatant at 10^-6 mol/L pretreated with compound followed by LPS/BzATP addition and measured after 2 to 6 hrs by Western blot analysis. Type of data set: cell-based. To be noted: THP-1.
Data set [13] shares this target. Nature of the data set: Antagonist activity at P2X7R in human THP1 cells assessed as inhibition of LPS and BzATP-induced mature form of IL-1beta expression in whole cell extract at 10^-6 mol/L pretreated with compound followed by LPS/BzATP addition and measured after 2 to 6 hrs by Western blot analysis. Type of data set: cell-based. Conditions: THP-1.
The target is the same in data set [14]. Description: Antagonist activity at P2X7R in human THP1 cells assessed as inhibition of LPS and BzATP-induced cell death at 10^-6 mol/L pretreated with compound followed by LPS/BzATP addition and measured after 6 hrs by sytox green dye based flow cytometry. Conditions: THP-1.
The test system of data set [15] is Mus musculus. Description: Antiinflammatory activity against DSS-induced colitis C57BL/6J mouse model assessed as decrease in inflammation level in colon at 2.5 mg/kg, ip administered daily and measured after day 14 by hematoxylin and eosin staining based microscopic analysis. Type of data set: functional. To be noted: 336 h. The procedure, abridged: (§1)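 DSS colitis in WT mice: 3.8% DSS in drinking water days 1–5, then tap water for 10 days; compound 2.5 mg/kg given i.p. daily in 10% DMSO/PBS; cohorts of 10 mice per group, placebo as comparator; weight loss and clinical disease score tracked; colon sections at day 14 stained with H&E and histologically scored; data as mean ± SEM.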

Data set [16] deals with T2, P2X purinoceptor 7 (Homo sapiens). Nature of the data set: Antagonist activity at P2X7R in human THP1 cells assessed as inhibition of LPS and BzATP-induced ROS production at 10^-6mol/L pretreated with compound followed by LPS/BzATP addition and measured after 4 hrs by kinetic chemiluminescence based fluorometric analysis. Type of data set: cell-based. Conditions: THP-1. A digest of the protocol:
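Differentiated THP-1 macrophages (10^5 cells, RPMI 1640 + 10% FBS) pretreated with antagonist at 10^-6 mol/L before LPS (10 μmol/L) and BzATP (70 μmol/L), 37 °C, 5% CO2; ROS detected as luminol (50 μM)/horseradish peroxidase (50 μg/mL) chemiluminescence on a fluorometer; H2O2 without cells as positive control.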

The test system of data set [17] is Mus musculus. Description: Antiinflammatory activity against DSS-induced colitis C57BL/6J mouse model assessed as areas of normal colonic mucosa with straight and larger crypts on muscularis mucosa at 2.5 mg/kg, ip administered daily and measured after day 14 by hematoxylin and eosin staining based microscopic analysis. Type of data set: functional, organism-based. The procedure, abridged:
as §1

For data set [18], the target named is T2, P2X purinoceptor 7 (Homo sapiens). Nature of the data set: Antagonist activity at P2X7R in human THP1 cells assessed as inhibition of LPS and BzATP-induced cell death at 10^-6 mol/L pretreated with compound followed by LPS/BzATP addition and measured after 4 hrs by sytox green dye based flow cytometry. Conditions: THP-1.

Regarding `O=C(NCc1ccc(Cl)cc1Cl)[C@@H]1CCC(=O)N1c1ccoc1`, the IC50 at P2X purinoceptor 7 was 0.422 µM. The Ki on P2X purinoceptor 7 stood at 0.086 µM. Moreover, the inhibition entry in data set [1] is “Tde”; in data set [2] it was 85%. In the data set on HEK293, the Activity entry is on record as “Non-Toxic”. Also, in data set [3], the outcome was inactive. Further, the metabolised at 40 min in data set [4] worked out at 99.9%. The half-life in data set [5] worked out at 2.9 min. For the same compound, the microsomal CLint in data set [6] amounted to 630 µL/min/mg. Besides, the inhibition result in data set [7] and in data set [9] was “Active” throughout. In addition, the solubility entry in [8] is “Insoluble”. In addition, the Stability entry in data set [10] is recorded as “Unstable”.

As to `O=C(NCc1cccc(C(F)(F)F)c1Cl)[C@@H]1CCC(=O)N1c1cccs1`, the IC50 at P2X purinoceptor 7 is 0.218 µM. For the same compound, the Ki at P2X purinoceptor 7 turned out to be 0.044 µM. For the same compound, the inhibition entry in [11], in [12], in data set [7], in data set [9] and in [13] was “Active” each time. The inhibition result was “Tde” in [1] and 100% in [2]. The Activity entry in the data set with HEK293 is “Non-Toxic”. Also, the result in data set [3] was inactive. Besides, in data set [4], the metabolised at 40 min was 99.7%. For the same compound, the half-life in [5] was determined as 3.8 min. In addition, in data set [6], the microsomal CLint was 530 µL/min/mg. For the same compound, the solubility entry in [8] is on record as “Insoluble”. Also, in [10], the Stability result is on record as “Unstable”.

The compound `O=C(NCc1ccc(Cl)cc1Cl)[C@@H]1CCC(=O)N1c1ccco1` had an IC50 on P2X purinoceptor 7 of 0.575 µM. The same compound displayed a Ki at P2X purinoceptor 7 of 0.118 µM. Also, the inhibition entry in [1] was “Tde”; in data set [2], 94%. Besides, the Activity entry with HEK293 is listed as “Non-Toxic”. Moreover, the outcome in data set [3] was inactive. The metabolised at 40 min in data set [4] turned out to be 99.2%. Further, the half-life in data set [5] turned out to be 5.2 min. The microsomal CLint in data set [6] was found to be 411 µL/min/mg. For the same compound, the inhibition entry in data set [7] and in data set [9] was “Active” in each case. The solubility entry in data set [8] is listed as “Insoluble”. Moreover, the Stability result in data set [10] was “Unstable”.

For the compound `CN1C(=O)CC[C@H]1C(=O)NCc1ccc(Cl)cc1Cl`, at P2X purinoceptor 7, the IC50 came to 0.862 µM. At P2X purinoceptor 7, the Ki is 0.176 µM. Further, the inhibition entry in data set [1] was “Tde”; in data set [2] it was 100%. Moreover, in data set [14], the inhibition entry is “inactive”. Also, the inhibition in vivo at 2.5 mg/kg in the data set with Mus musculus [15] lay in the range of 42 to 50%. For the same compound, the metabolised at 40 min in [4] amounted to 5.1%. Also, the half-life in data set [5] is 619 min. For the same compound, the microsomal CLint in data set [6] turned out to be 3.6 µL/min/mg. The inhibition entry in data set [7], in data set [16], in [9] and in [18] was “Active” in each case. Further, the Stability entry in data set [10] is given as “Stable”. For the same compound, the outcome in the data set with Mus musculus [17] was Active.
